# Compound activity as filed in PubChem.
# In the library only some 3% were active in any assay of this set; here they are far more common.
# NPY-Y1 PAM-ag = human NPY-Y1 potentiation or agonism, primary screen; P25929; NPY-Y1 expressing cells, potentiator/agonist activation; activation, % at 3.6 µM; 220,000 compounds, 0.37% hits; AID 1304; in the data active = activation above about 33%, passing the limit was not always enough;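 also: cells stimulated with NPY at EC10 then isoproterenol at EC100; 0% = low agonist plus stimulus and 100% = saturating agonist plus stimulus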
# NPY Y1 blocker = antagonists of human neuropeptide Y receptor Y1. AID 1040. 200,000 compounds, 1% hits. HEK293-CNG Y1 cells, membrane potential fluorescence; NPY at EC95, then isoproterenol. P25929. inhibition, % at 3.6 µM;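 active = inhibition above the campaign mean inhibition of all tested compounds plus 3 SD, cut at about 20% in these data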;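 also: 0% = DMSO wells given NPY plus isoproterenol and 100% = isoproterenol alone without NPY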
#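 Assay system: HEK293 Y1/CNG channel cell line; Doses: single compound dose of 3.6 µM, 0.4% DMSO; Timing: dye 3 h, compound 60 min room temperature, stimulation 45 min; Technique: Membrane-potential fluorescent dye readout; Measure: % inhibition of NPY effect.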
# NPY-Y2 PAM-ag = potentiates or activates human NPY-Y2 receptor. activation, % at 3.6 µM. cells expressing NPY-Y2, potentiator/agonist read-out. P49146. AID 1359. 220,000 compounds, 0.45% hits; in the data active = activation above about 27%;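 also: cells stimulated with NPY near EC25 plus isoproterenol at EC100; 0% = vehicle plus submaximal agonist and 100% = vehicle plus saturating agonist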
# Wee1 degr inh = inhibitors of human Wee1 degradation. P30291. HeLa Luc-Wee1K328M stability, luciferase luminescence; 100% = proteasome inhibitor MG132 effect. reporter increase, % at 5 µM. 220,000 compounds, 1.2% hits. AID 1321;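 active = activation above the mean of all tested compounds plus 3 SD, set per screening run, cut at about 8.8% in these data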;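 also: cells exposed to compound for 20 h before luminescence read; 0% = DMSO alone and 100% = MG132 at 30 µM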
# Target sequence (P30291 whole entry K328M): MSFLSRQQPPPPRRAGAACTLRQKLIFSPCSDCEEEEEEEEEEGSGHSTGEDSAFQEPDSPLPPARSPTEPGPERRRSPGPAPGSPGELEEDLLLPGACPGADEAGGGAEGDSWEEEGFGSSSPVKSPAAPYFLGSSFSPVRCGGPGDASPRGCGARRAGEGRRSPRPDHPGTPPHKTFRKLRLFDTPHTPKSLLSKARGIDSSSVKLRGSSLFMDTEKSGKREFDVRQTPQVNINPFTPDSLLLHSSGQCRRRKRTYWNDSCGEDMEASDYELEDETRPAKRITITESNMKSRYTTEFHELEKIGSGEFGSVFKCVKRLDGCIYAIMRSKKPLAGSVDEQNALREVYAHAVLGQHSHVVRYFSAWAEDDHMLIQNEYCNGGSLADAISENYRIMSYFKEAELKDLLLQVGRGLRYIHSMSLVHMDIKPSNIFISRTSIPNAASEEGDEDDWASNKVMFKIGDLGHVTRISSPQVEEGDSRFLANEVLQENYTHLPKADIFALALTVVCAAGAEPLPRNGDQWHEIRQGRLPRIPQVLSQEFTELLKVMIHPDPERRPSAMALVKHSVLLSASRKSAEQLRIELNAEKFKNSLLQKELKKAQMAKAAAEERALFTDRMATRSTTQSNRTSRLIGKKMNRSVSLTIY
# NPY Y2 blocker = antagonists of human neuropeptide Y receptor Y2 | P49146 | NPY-Y2 expressing cells, antagonist mode | inhibition, % at 2.7 µM | 140,000 compounds, 0.99% hits | AID 793; in the data active = inhibition above about 17%;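 also: 0% = vehicle with agonist challenge and 100% = reference antagonist with challenge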
# Hsp70 act = Hsp70 transcriptional activation, primary screen; HeLa Hsp70 promoter luciferase reporter, luminescence; scaled: vehicle 0, proteasome-inhibitor control 100%; AID 1203; 200,000 compounds, 0.04% hits; activation, % at 10 µM;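 active = activation above the mean across all tested compounds plus 3 SD, cutoff set per campaign, cut at about 5.5% in these data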;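 also: 100% = MG132 at 30 µM as the positive control and 0% = DMSO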
# NPY-Y2 confirm = human NPY-Y2 potentiation or agonism, confirmation. shares compounds with NPY-Y2 PAM-ag. cell-based NPY-Y2 potentiator/agonist assay. activation, % at 3.6 µM. 450 compounds, 20% hits; in the data active = activation above about 33%
# NPY-Y1 counter = potentiates or activates NPY-Y1, counter-screen for NPY-Y2 hits; AID 1651; shares compounds with NPY-Y2 PAM-ag; activation, % at 3.6 µM; 450 compounds, 20% hits; Y1 HEK293-CNG cells, membrane potential fluorescence; in the data active = activation above about 45%;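 also: cells stimulated with submaximal NPY then isoproterenol with phosphodiesterase inhibitor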
# NPY-Y1 agonist 2 = counter-screen for NPY-Y2 potentiators: agonists of human NPY-Y1 | shares compounds with NPY-Y2 PAM-ag | HEK293 Y1-CNGC, membrane potential fluorescence, agonism | activation, % at 3.6 µM | 450 compounds, 37% hits;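 active = activation above the mean of DMSO-only control wells plus 3 SD, cut at about 18% in these data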;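 also: cells stimulated with 1 µM isoproterenol plus the PDE inhibitor Ro 20-1724; 0% = isoproterenol with DMSO and no NPY and 100% = 40 nM NPY; Y1 agonists lower the membrane potential dye signal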
# CNGC inh = cyclic nucleotide gated channel inhibition as counter-screen. HEK293-CNG parental, isoproterenol cAMP, membrane potential fluorescence. shares compounds with NPY-Y2 PAM-ag. inhibition, % at 3.6 µM. 450 compounds, 32% hits;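 active = inhibition above the control-well mean plus 3 SD of those wells, cut at about 22% in these data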;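 also: 0% = DMSO with isoproterenol and 100% = DMSO without isoproterenol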
# Y2 agonist ctr = NPY-Y2 agonism, counter-screen for Y2 potentiators; 450 compounds, 56% hits; AID 1710; shares compounds with NPY-Y2 PAM-ag; activation, % at 3.6 µM; HEK293 Y2/CNGC cells, membrane potential fluorescence, agonist mode;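 active = activation above the mean of solvent-only control wells plus 3 SD, cut at about 10% in these data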;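 also: cells stimulated by isoproterenol with no NPY added so direct agonism is tested; 0% = DMSO with isoproterenol alone and 100% = NPY at EC100 plus isoproterenol; agonism lowers probe fluorescence through less cAMP and CNG channel opening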
# Active calls of the source: *; x = not tested or not shown.
SMILES,NPY-Y1 PAM-ag,NPY Y1 blocker,NPY-Y2 PAM-ag,Wee1 degr inh,NPY Y2 blocker,Hsp70 act,NPY-Y2 confirm,NPY-Y1 counter,NPY-Y1 agonist 2,CNGC inh,Y2 agonist ctr
COc1ccccc1NS(=O)(=O)c1cccc(NC(=O)Nc2ccccc2)c1,21,-5,16,5,-3,0,x,x,x,x,x
CCCCN(CC)CCCNC(=O)c1csc2c1CCCCC2,16,2,-3,1,x,0,x,x,x,x,x
CCN1C(=O)C2(C(C#N)=C(N)Oc3n[nH]c(-c4ccc(Cl)cc4)c32)c2ccccc21 (stereo not given),31,-7,39*,1,5,0,44*,58*,51*,24*,36*
Cc1cccc2c1c1ccc3c(c1n2C)C(=O)C=CC3=O,-1,x,-27,1,x,x,x,x,x,x,x
CC1(C)CC[C@]2(C(=O)O)CC[C@]3(C)C(=CCC4[C@@]5(C)CC[C@H](O)C(C)(C)C5CC[C@]43C)C2C1 (stereo not given in full),-8,-2,4,0,1,0,x,x,x,x,x
CC12CC3(C)CC(C)(C1)CC(C(N)=O)(C2)C3,1,0,2,-1,x,0,x,x,x,x,x
Oc1ccc(-c2n[nH]c(C(F)(F)F)c2-c2ccccc2)c(O)c1,14,-3,53*,1,x,0,17,-4,-13,4,15*
COc1ccc(C(=O)N2N=C(c3cccc(OC)c3)CC2(O)C(F)(F)F)cc1 (stereo not given),-33,14,-16,2,2,0,x,x,x,x,x
COc1ccc(C(=O)N2CCCC(c3nc(-c4ccc(OC)c(OC)c4)no3)C2)c(OC)c1 (stereo not given),0,0,-2,0,1,0,x,x,x,x,x
Cc1nc(-c2cn[nH]c2)c2cc(C)oc2n1,11,-1,107*,-1,-2,0,-8,0,-12,3,-10
CSc1ccccc1NC(=O)CSCc1ccccc1Br,-13,17,-6,1,6,0,x,x,x,x,x
